Experimental data as given in ChEMBL document CHEMBL4346690, “Structure-activity relationship studies of (E)-3,4-dihydroxystyryl alkyl sulfones as novel neuroprotective agents based on improved antioxidant, anti-inflammatory activities and BBB permeability” (Eur J Med Chem, 2019).
Active and inactive are the calls of the source. The rule behind the calls is not given here.

Key:
[1] = Inhibition of soybean 15-LOX using arachidonic acid or linoleic acid as substrate incubated for 10 mins by colorimetric lipoxygenase inhibitor screening assay kit method; design: species or system Glycine max
Summary of the method: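 Soybean 15-LOX in a colorimetric kit: enzyme plus compound (1.25–100 µM, in assay buffer), reaction started with arachidonic or linoleic acid substrate, shaken at least 10 min. Chromogen added to stop and develop, absorbance at 490–500 nm; IC50 determined, mean ± SD, n = 3.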

PC-12 [2] = experiment: Neuroprotection activity in rat PC12 cells assessed as reduction in 6-OHDA-induced cell damages at 2.5 uM preincubated for 3 hrs followed by H2O2 addition and measured after 24 hrs by MTT assay relative to control; type: functional, cell-based; conditions: in the assay text read “6-OHDA addition” for “H2O2 addition”
Summary of the method: (§1)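 PC12 cells plated at 2 × 10^5 cells mL−1 for 1 day, pretreated 3 h with compounds at 2.5, 5 or 10 µM, then 6-OHDA (final 250 µM) added for 24 h. Viability by MTT, absorbance 570 nm; untreated cells = 100%; mean ± SD, n = 3.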

PC-12 [3] = experiment: Neuroprotection against H2O2-induced cell death in rat PC12 cells assessed as increase in cell viability at 5 uM preincubated for 3 hrs followed by H2O2 addition and measured after 3 hrs by MTS assay relative to CAPE; type: functional
Summary of the method: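 PC12 cells plated at 2 × 10^5 cells/mL for 1 day, pretreated with compound (2.5, 5, 10 µM) for 3 h, then H2O2 added (final 400 µM) for 3 h. Viability read by MTS at 490 nm, untreated cells = 100%. Mean ± SD, n = 3.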

[4] = Potency index, ratio of IC50 for (E)-4-(2-((3-phenylpropyl)sulfonyl)vinyl)benzene-1,2-diol to IC50 for test compound for anti-neuroinflammatory activity in […] BV2 cells; type: functional
[5] = Anti-neuroinflammatory activity in […] BV2 cells assessed as reduction in LPS-induced NO production preincubated for 3 hrs followed by LPS stimulation for 24 hrs by Griess assay; type: functional, cell-based; conditions: BV-2
Summary of the method: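 BV2 microglia seeded 3 × 10^5 cells mL−1 for 1 day; compounds in medium added for 3 h, then LPS (final 100 ng mL−1) for a further 24 h. Supernatant mixed with Griess reagent, absorbance at 540 nm. Inhibition % from NO release of LPS-only, unstimulated and compound+LPS wells; IC50 reported; mean ± SD, n = 3.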

[6] = Antioxidant activity assessed as DPPH radical scavenging activity after 1 hr by […]; type: functional
Summary of the method: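 DPPH (0.2 mM) in ethanol mixed with sample, kept 1 h at room temperature, absorbance read at 517 nm. Scavenging % = [1−(Ac−Ab)/A0]×100, where Ab is the sample in ethanol without DPPH and A0 is the ethanol+DPPH control. EC50 reported; vitamin C used as reference antioxidant; mean ± SD, n = 3.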

PC-12 [7] = experiment: Neuroprotection activity in rat PC12 cells assessed as reduction in H2O2-induced cell death preincubated for 3 hrs followed by H2O2 addition and measured after 3 hrs by MTS assay; type: functional, cell-based
Summary of the method: (§2)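 PC12 cells plated at 2 × 10^5 cells mL−1 for 1 day, pretreated 3 h with compounds, then H2O2 (final 400 µM) for 3 h. Viability by MTS at 490 nm relative to untreated cells (100%); single-concentration tests at 2.5, 5, 10 µM and IC50 values; mean ± SD, n = 3.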

[8] = Potency index, ratio of IC50 for CAPE to IC50 for test compound for anti-neuroinflammatory activity in […] BV2 cells; type: functional
PC-12 [9] = experiment: Neuroprotection against H2O2-induced cell death in rat PC12 cells assessed as decrease in early apoptotic cells at 10 uM preincubated for 3 hrs followed by H2O2 addition and measured 3 hrs by Annexin V-FITC/propidium iodide staining based fluorescence microscopic method; type: functional
Summary of the method: (§3)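 PC12 cells (1.5 × 10^5 cells mL−1, 35 mm dishes) plated 1 day, pretreated 3 h at 2.5 or 10 µM, then exposed to H2O2 (final 400 µM) for 3 h. Washed with ice-cold PBS, stained with Annexin V-FITC and PI in binding buffer for 5 min at 25 °C in the dark, and counted by fluorescence microscopy as early (AV+) or late (AV+PI+) apoptotic cells.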

[10] = Cytotoxicity against […] BV2 cells assessed as cell viability at 100 uM after 24 hrs by MTT assay; type: cell-based; conditions: read-out: Activity
Summary of the method: (§4)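 Cells kept in high-glucose DMEM with 10% FBS and 1% PS at 37 °C, 5% CO2. Plated 1 day, then compounds for 24 h; viability by MTT at 100 µM as ODtreated/ODcontrol × 100%, untreated = 100%. Mean ± SD, n = 3.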

PC-12 [11] = experiment: Neuroprotection against H2O2-induced cell death in rat PC12 cells assessed as decrease in apoptotic cells at 2.5 uM preincubated for 3 hrs followed by H2O2 addition and measured 3 hrs by Annexin V-FITC/propidium iodide staining based fluorescence microscopic method; type: functional; summary of the method: as §3
[12] = Cytotoxicity against […] BV2 cells assessed as cell viability at 0.625 to 40 uM after 24 hrs by MTS assay; type: cell-based; conditions: read-out: Activity
Summary of the method: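 Viability of BV2 cells read by MTS under the NO-assay conditions: 3 h compound (0.625–40 µM) pretreatment followed by LPS 100 ng mL−1 for 24 h.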

PC-12 [13] = experiment: Neuroprotection activity in rat PC12 cells assessed as reduction in 6-OHDA-induced cell damages at 10 uM preincubated for 3 hrs followed by H2O2 addition and measured after 24 hrs by MTT assay relative to control; type: functional, cell-based; conditions: in the assay text read “6-OHDA addition” for “H2O2 addition”; summary of the method: as §1
PC-12 [14] = experiment: Neuroprotection against H2O2-induced cell death in rat PC12 cells assessed as increase in cell viability at 2.5 to 5 uM preincubated for 3 hrs followed by H2O2 addition and measured after 3 hrs by MTS assay; type: functional, cell-based; summary of the method: as §2
[15] = Cytotoxicity against rat PC12 cells assessed as cell viability at 100 uM after 24 hrs by MTT assay; type: cell-based, PC-12; conditions: read-out: Activity; summary of the method: as §4
PC-12 [16] = experiment: Neuroprotection against H2O2-induced cell death in rat PC12 cells assessed as decrease in late apoptotic cells at 10 uM preincubated for 3 hrs followed by H2O2 addition and measured 3 hrs by Annexin V-FITC/propidium iodide staining based fluorescence microscopic method; type: functional; summary of the method: as §3

Row | Compound | IC50 [1] | Activity (PC-12 [2]) | Activity (PC-12 [3]) | Ratio IC50 [4] | IC50 [5] | EC50 [6] | IC50 (PC-12 [7]) | Ratio IC50 [8] | Activity (PC-12 [9]) | viability at 24 h, 100 µM [10] | Activity (PC-12 [11]) | viability at 24 h, up to 40 µM [12] | Activity (PC-12 [13]) | Activity (PC-12 [14]) | viability at 24 h, 100 µM [15] | Activity (PC-12 [16])
1 | O=S(=O)(/C=C/c1ccc(O)c(O)c1)CCCC1CCCC1 | 103 µM | Active | 30% | 8 | 1.6 µM | 6.3 µM | 1.28 µM | 4 | Active | 72.4% | Active | > 90% | Active | Active | 70.5% | Active
2 | O=S(=O)(/C=C/c1ccc(O)c(O)c1)CCCc1ccccc1 | 140 µM |  |  |  | 13.4 µM | 11.5 µM | 1.86 µM |  | Active | 72% | Active | > 90% | Active |  | 86.1% | Active
3 | CC(Cc1ccc(O)c(O)c1)C(C)Cc1ccc(O)c(O)c1 (stereo not drawn) [NORDIHYDROGUAIARETIC ACID] | 2.1 µM |  |  |  |  |  |  |  |  |  |  |  |  |  |  | 
